Measured values taken from ChEMBL document CHEMBL2407086, “Semisynthesis, cytotoxic activity, and oral availability of new lipophilic 9-substituted camptothecin derivatives” (ACS Med Chem Lett, 2013).

Experiments:
[1] = test system: HeLa; assay: Cytotoxicity against human HeLa cells after 72 hrs by MTT assay; assay type: functional, cell-based
Outline: (§1)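 Cell growth measured by MTT read-out after 72 h continuous drug exposure. IC50 values derived from at least three independent experiments.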

[2] = test system: A2780; assay: Cytotoxicity against human A2780 cells after 72 hrs by MTT assay; assay type: functional, cell-based; conditions: A2780, 72 h; outline: as §1
[3] = test system: MDA-MB-231; assay: Cytotoxicity against human MDA-MB-231 cells after 72 hrs by MTT assay; assay type: functional, cell-based; conditions: MDA-MB-231, 72 h; outline: as §1
[4] = test system: K562; assay: Cytotoxicity against human K562 cells after 72 hrs by MTT assay; assay type: functional, cell-based; conditions: K562, 72 h; outline: as §1
[5] = test system: MOLT-4; assay: Cytotoxicity against human MOLT4 cells after 72 hrs by MTT assay; assay type: functional, cell-based; conditions: MOLT-4, 72 h; outline: as §1
[6] = test system: PC-3; assay: Cytotoxicity against human PC3 cells after 72 hrs by MTT assay; assay type: functional, cell-based; conditions: PC-3, 72 h; outline: as §1
[7] = test system: MCF7; assay: Cytotoxicity against human MCF7 cells after 72 hrs by MTT assay; assay type: functional, cell-based; conditions: MCF7, 72 h; outline: as §1
[8] = test system: A549; assay: Cytotoxicity against human A549 cells after 72 hrs by MTT assay; assay type: functional, cell-based; conditions: A549, 72 h; outline: as §1
[9] = Effective permeability of the compound in human Caco2 cells at 50 uM after 15 to 90 mins; assay type: ADME, cell-based; conditions: Caco-2, read-out: Peff
Outline: (§2)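 Caco-2 monolayers dosed at 50 μM. Transport measured in both directions, apical to basal (Pab) and basal to apical (Pba), in separate runs with and without the metabolic inhibitor sodium azide. Permeability coefficients were calculated with sink or non-sink equations. Values are means of three independent experiments.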

[10] = Effective permeability of the compound in human Caco2 cells at 50 uM after 15 to 90 mins in presence of sodium azide; assay type: ADME, cell-based; conditions: Caco-2, with sodium azide (concentration not stated), read-out: Peff; outline: as §2
[11] = test system: K562; assay: Ratio of topotecan IC50 to compound IC50 for human K562 cells; assay type: functional

SMILES	IC50 [1] [nM]	IC50 [2] [nM]	IC50 [3] [nM]	IC50 [4] [nM]	IC50 [5] [nM]	IC50 [6] [nM]	IC50 [7] [nM]	IC50 [8] [nM]	Papp at 50 µM [9] [×10⁻⁶ cm/s]	Papp at 50 µM [10] [×10⁻⁶ cm/s]	Ratio IC50 [11]
CC[C@@]1(O)C(=O)OCc2c1cc1n(c2=O)Cc2cc3c(CN4C(=O)c5ccccc5C4=O)c(O)ccc3nc2-1	1270	–	–	–	–	–	–	–	–	–	–
CC[C@@]1(O)C(=O)OCc2c1cc1n(c2=O)Cc2cc3c(CN4C(=O)C5=C(CCCC5)C4=O)c(O)ccc3nc2-1	214	41	> 500	> 500	15	103	159	346	–	–	–
CC[C@@]1(O)C(=O)OCc2c1cc1n(c2=O)Cc2cc3c(CN4C(=O)C=CC4=O)c(O)ccc3nc2-1	> 5000	–	–	–	–	–	–	–	–	–	–
CC[C@@]1(O)C(=O)OCc2c1cc1n(c2=O)Cc2cc3c(CN4CCCC4=O)c(O)ccc3nc2-1	> 5000	–	–	–	–	–	–	–	0.48	1.33	–
CC[C@@]1(O)C(=O)OCc2c1cc1n(c2=O)Cc2cc3c(CNC(C)=O)c(O)ccc3nc2-1	> 5000	–	–	–	–	–	–	–	1.17	1.52	–
CC[C@@]1(O)C(=O)OCc2c1cc1n(c2=O)Cc2cc3c(CN4C(=O)C5=C(CCCC5)C4=O)c(OC)ccc3nc2-1	173	28	500	109	14	51	78	226	4.91	2.58	5
CC[C@@]1(O)C(=O)OCc2c1cc1n(c2=O)Cc2cc3ccccc3nc2-1 [CAMPTOTHECIN]	24	13	162	31	0.04	78	26	99	7.88	1	–
CC[C@@]1(O)C(=O)OCc2c1cc1n(c2=O)Cc2cc3cc(O)ccc3nc2-1 [HYDROXYCAMPTOTHECIN]	–	–	–	–	–	–	–	–	7.88	1.01	–
CC[C@@]1(O)C(=O)OCc2c1cc1n(c2=O)Cc2cc3c(CN(C)C)c(O)ccc3nc2-1 [TOPOTECAN]	–	33	> 500	500	19	62	63	354	1.77	2.88	–
